Experimental data: publication PMC7452071 (Acta Pharmaceutica Sinica. B, 2019)

What was measured:
[1] = test system: Acetyl-H3 and Acetyl-H4 in HCT116 cells; experiment: Western blot for acetylated histones H3 and H4; assay type: cell-based, human; conditions: 0.5 and 5 μmol/L, 24 h
Summary of the method: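 HCT116 cells (35 × 10^4/well) were exposed 24 h to test compound or DMSO vehicle, washed with cold PBS and lysed 30 min on ice in RIPA with protease/phosphatase inhibitors. BCA-quantified protein (30 μg) was run on SDS-PAGE and transferred to PVDF. Membranes were blocked 2 h in 5% BSA, probed overnight at 4 °C with anti-histone H3 and H4 antibodies, then secondary 1.5 h. Infrared imaging.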

[2] = biological target: HDAC8 (Homo sapiens, UniProt Q9BY41); experiment: HDACs activity assay, HDAC8; assay type: biochemical
HDAC8, sequence (Q9BY41 whole entry, canonical isoform): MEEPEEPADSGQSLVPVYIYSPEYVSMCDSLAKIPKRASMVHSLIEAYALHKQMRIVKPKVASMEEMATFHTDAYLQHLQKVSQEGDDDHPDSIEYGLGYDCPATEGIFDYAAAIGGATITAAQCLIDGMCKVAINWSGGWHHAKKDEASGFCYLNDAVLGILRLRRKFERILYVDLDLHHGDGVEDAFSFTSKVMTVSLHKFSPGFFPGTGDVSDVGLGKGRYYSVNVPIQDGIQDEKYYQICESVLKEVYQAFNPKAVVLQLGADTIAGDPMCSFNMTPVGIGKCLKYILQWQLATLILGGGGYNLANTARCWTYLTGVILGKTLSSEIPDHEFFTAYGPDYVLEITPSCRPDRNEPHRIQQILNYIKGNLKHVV
Summary of the method: (§1)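 Enzyme reactions run 30 min at 37 °C in 25 mmol/L Tris pH 8.0, 137 mmol/L NaCl, 2.7 mmol/L KCl, 1 mmol/L MgCl2, 0.1 mg/mL BSA with the HDAC isoform and its substrate. Test compound diluted in 10% DMSO, final DMSO 1%. Fluorescent product read at excitation 350–360, emission 450–460. IC50 from normalized nonlinear dose-response fit. At least three independent runs; mean ± SD (n = 3).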

[3] = test system: γH2AX in HCT116 cells; experiment: Western blot for γH2AX; assay type: cell-based, human; conditions: 0.5 and 5 μmol/L, 24 h
Summary of the method: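 HCT116 seeded at 35 × 10^4 cells/well, treated 24 h with test compound or vehicle. Cells washed in cold PBS, lysed 30 min on ice in RIPA with protease and phosphatase inhibitors, protein quantified by BCA. 30 μg resolved by SDS-PAGE, transferred to PVDF, blocked 2 h in 5% BSA, primary antibody overnight at 4 °C, secondary 1.5 h, infrared imaging.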

[4] = test system: HCT116 cells; experiment: Flow cytometry analysis of cell cycle; assay type: cell-based, human; conditions: 48 h
[5] = biological target: HDAC11 (Homo sapiens, UniProt Q96DB2); experiment: HDACs activity assay, HDAC11; assay type: biochemical
HDAC11, sequence (Q96DB2 whole entry): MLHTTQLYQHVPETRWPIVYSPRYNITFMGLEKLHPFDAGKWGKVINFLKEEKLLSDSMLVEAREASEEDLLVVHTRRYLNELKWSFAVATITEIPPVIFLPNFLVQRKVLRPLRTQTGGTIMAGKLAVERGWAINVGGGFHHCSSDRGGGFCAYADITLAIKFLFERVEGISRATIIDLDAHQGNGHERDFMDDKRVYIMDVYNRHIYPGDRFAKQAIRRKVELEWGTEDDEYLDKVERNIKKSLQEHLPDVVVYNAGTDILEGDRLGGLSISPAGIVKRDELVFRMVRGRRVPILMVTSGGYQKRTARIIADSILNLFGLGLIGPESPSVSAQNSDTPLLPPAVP
Summary of the method: as §1

[6] = biological target: human recombinant HDAC1 enzyme (Homo sapiens, UniProt Q13547); experiment: HDACs activity assay, HDAC1; assay type: biochemical; conditions: read-out: IC50 HDAC1; Table 3, Table S1 and text
human recombinant HDAC1 enzyme, sequence (Q13547 whole entry): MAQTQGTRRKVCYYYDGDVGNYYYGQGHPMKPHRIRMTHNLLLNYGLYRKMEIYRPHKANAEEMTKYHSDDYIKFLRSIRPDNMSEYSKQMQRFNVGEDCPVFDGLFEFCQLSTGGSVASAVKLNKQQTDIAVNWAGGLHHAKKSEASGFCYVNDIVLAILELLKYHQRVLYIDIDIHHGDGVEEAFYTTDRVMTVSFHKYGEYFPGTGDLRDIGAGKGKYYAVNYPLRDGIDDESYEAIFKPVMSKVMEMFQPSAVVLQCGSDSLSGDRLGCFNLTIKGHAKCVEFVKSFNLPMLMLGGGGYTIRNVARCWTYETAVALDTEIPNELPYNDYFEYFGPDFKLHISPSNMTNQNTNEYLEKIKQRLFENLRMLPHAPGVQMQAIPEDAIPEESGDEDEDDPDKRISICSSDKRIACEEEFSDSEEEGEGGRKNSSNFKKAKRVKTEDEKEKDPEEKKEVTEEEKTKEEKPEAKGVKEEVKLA

[7] = biological target: HDAC4 (Homo sapiens, UniProt P56524); experiment: HDACs activity assay, HDAC4; assay type: biochemical
HDAC4, sequence (P56524 whole entry): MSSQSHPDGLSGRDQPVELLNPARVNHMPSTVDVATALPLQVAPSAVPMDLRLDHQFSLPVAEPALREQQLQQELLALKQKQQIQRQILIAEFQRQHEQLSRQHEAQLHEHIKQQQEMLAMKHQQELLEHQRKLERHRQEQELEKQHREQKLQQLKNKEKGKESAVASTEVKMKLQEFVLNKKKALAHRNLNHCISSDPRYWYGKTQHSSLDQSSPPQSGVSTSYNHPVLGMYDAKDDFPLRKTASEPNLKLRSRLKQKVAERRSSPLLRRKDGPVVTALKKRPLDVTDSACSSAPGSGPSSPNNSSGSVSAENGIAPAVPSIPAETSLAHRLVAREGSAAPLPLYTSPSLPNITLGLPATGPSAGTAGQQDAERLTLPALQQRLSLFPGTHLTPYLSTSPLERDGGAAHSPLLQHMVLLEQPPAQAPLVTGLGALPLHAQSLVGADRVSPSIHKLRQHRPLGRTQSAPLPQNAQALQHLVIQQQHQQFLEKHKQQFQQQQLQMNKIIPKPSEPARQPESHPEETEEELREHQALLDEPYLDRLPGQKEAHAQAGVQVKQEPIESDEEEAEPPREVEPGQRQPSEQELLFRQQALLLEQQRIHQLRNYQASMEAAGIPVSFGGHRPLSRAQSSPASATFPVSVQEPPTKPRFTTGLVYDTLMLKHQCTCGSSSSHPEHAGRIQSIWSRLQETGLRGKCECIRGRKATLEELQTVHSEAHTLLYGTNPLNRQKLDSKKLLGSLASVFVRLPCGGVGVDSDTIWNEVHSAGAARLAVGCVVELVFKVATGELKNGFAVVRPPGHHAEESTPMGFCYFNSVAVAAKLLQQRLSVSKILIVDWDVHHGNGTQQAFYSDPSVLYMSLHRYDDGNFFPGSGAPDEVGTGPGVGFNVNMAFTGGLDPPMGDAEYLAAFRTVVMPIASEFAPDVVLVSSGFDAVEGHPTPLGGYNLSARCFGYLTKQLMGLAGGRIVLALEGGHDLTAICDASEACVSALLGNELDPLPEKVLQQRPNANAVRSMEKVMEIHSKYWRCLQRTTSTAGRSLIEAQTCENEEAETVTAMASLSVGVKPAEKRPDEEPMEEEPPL
Summary of the method: as §1

[8] = Pharmacokinetic study in SD rats; assay type: in vivo; conditions: male, Sprague-Dawley, rat, plasma, 20 mg/kg
[9] = biological target: HDAC3 (Homo sapiens, UniProt O15379); experiment: HDACs activity assay, HDAC3; assay type: biochemical
HDAC3, sequence (O15379 whole entry): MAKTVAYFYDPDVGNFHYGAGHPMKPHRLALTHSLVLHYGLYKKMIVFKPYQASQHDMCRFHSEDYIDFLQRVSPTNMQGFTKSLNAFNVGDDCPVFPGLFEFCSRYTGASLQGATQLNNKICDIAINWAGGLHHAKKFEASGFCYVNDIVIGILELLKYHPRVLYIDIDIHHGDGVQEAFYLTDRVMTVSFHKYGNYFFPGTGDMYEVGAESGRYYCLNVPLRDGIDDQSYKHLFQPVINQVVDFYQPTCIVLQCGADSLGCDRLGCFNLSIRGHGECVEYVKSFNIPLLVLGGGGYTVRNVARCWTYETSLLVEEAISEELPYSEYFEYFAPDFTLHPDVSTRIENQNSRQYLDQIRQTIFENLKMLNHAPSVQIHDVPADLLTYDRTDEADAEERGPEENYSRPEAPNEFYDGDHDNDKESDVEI
HDAC3, sequence (Q9Y618 395-489 partner limits assumed): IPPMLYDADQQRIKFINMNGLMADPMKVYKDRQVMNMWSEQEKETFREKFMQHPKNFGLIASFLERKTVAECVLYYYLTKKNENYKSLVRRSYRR
Summary of the method: as §1

[10] = In vitro metabolic stability in mice liver microsomes; assay type: in vitro ADME
[11] = test system: MCF-7 (breast cancer); experiment: In vitro cell viability assay; assay type: cell-based; conditions: Homo sapiens, MCF7, 48 h, read-out: IC50 MCF-7
[12] = biological target: HDAC6 (Homo sapiens, UniProt Q9UBN7); experiment: HDACs activity assay, HDAC6; assay type: biochemical
Summary of the method: as §1

[13] = test system: HCT116 xenograft; experiment: In vivo tumor growth inhibition assay against HCT116 xenograft; conditions: bid
[14] = biological target: HDAC2 (Homo sapiens, UniProt Q92769); experiment: HDACs activity assay, HDAC2; assay type: biochemical
HDAC2, sequence (Q92769 whole entry): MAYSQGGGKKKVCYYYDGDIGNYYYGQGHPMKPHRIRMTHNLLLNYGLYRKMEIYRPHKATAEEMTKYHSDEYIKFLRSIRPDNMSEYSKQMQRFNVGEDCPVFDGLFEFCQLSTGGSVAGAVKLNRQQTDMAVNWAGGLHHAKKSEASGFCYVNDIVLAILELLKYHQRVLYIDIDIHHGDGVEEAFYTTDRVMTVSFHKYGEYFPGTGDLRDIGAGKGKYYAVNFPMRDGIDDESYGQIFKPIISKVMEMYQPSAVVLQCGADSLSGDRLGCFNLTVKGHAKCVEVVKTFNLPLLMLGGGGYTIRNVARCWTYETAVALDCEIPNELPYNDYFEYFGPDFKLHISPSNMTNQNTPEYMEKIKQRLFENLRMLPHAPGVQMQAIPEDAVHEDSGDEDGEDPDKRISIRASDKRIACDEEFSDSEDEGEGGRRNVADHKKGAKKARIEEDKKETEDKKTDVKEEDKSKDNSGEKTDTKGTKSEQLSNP
Summary of the method: as §1

[15] = test system: hematological cell lines (HL60, K562 and HEL); experiment: Antiproliferative activity, hematological cell lines together; assay type: cell-based; conditions: read-out: IC50 range toward hematological cell lines
[16] = test system: HCT116 (colon cancer); experiment: In vitro cell viability assay; assay type: cell-based; conditions: Homo sapiens, HCT-116, 48 h, read-out: IC50 HCT116
[17] = test system: HCT116 cells; experiment: Flow cytometry assay of cell apoptosis; assay type: cell-based, human; conditions: 48 h
[18] = test system: A549 (lung cancer); experiment: In vitro cell viability assay; assay type: cell-based; conditions: Homo sapiens, A549, 48 h, read-out: IC50 A549
[19] = biological target: TOP2α (Homo sapiens, UniProt P11388); experiment: TOP2-mediated pBR322 DNA relaxation assay; assay type: biochemical
TOP2α, sequence (P11388 whole entry): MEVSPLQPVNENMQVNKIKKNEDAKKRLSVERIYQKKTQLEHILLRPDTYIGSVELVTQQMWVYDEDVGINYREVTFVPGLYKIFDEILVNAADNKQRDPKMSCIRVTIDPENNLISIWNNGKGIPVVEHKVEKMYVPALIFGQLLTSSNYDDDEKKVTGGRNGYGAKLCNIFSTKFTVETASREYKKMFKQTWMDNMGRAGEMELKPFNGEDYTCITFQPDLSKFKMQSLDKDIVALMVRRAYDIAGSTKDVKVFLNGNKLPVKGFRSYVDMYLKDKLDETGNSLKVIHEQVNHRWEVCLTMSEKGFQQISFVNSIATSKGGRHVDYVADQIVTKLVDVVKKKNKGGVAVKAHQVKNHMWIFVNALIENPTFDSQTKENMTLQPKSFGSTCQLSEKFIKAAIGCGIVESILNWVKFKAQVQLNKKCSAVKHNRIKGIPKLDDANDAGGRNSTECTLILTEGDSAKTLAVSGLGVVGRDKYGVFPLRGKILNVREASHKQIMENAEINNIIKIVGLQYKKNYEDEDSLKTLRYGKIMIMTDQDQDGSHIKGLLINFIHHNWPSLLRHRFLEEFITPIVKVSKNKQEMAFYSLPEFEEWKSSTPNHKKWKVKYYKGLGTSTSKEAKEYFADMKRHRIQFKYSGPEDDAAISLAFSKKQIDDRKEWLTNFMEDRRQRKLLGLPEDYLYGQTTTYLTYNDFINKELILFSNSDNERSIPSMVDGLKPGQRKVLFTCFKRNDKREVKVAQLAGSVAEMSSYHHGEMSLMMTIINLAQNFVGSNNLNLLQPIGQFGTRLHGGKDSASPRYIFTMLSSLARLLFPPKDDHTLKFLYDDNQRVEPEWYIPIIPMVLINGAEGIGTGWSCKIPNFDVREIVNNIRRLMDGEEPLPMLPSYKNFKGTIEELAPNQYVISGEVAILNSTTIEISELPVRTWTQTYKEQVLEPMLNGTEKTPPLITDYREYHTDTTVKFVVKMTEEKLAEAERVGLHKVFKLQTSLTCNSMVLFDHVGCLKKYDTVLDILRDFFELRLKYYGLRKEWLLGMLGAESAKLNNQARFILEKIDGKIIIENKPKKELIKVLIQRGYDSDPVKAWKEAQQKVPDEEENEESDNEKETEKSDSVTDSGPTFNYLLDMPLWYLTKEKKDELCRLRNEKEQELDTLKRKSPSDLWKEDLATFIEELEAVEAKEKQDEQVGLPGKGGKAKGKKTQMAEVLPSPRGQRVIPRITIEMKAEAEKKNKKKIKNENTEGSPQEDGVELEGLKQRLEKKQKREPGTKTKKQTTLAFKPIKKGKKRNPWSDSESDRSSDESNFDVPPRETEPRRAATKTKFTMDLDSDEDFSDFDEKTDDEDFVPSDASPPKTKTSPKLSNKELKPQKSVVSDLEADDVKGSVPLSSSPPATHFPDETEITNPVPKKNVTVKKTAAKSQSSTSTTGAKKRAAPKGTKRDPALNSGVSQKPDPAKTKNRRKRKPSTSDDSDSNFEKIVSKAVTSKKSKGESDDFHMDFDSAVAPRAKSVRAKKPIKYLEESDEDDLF

[20] = biological target: HDAC10 (Homo sapiens, UniProt Q969S8); experiment: HDACs activity assay, HDAC10; assay type: biochemical
Summary of the method: as §1

[21] = test system: HUVEC; experiment: Cytotoxicity against human normal cell line HUVEC; assay type: cell-based; conditions: read-out: IC50 HUVEC
[22] = female, ICR, mouse, liver microsomes, pH 7.4

CN1c2ccccc2C(=O)N2[C@H](C(=O)Nc3ccc(C(=O)Nc4ccccc4N)cc3)Cc3c([nH]c4ccccc34)[C@@H]12 [Compound 30a, (7S,13bS)-N-(4-((2-Aminophenyl)carbamoyl)phenyl)-14-methyl-5-oxo-5,7,8,13,13b,14-hexahydroindolo[2′,3′:3,4]pyrido[2,1-b]quinazoline-7-carboxamide]
Acetylation of histone 3 and 4 (Acetyl-H3 and Acetyl-H4) [1]: hyperacetylation effect of histone 3 and 4 (Acetyl-H3 and Acetyl-H4) in a dose-dependent manner | IC50 [2]: > 100 µM | Expression of γH2AX [3]: increased the expression of γH2AX | Ratio of cells at the G2/M phase ([4]; HCT116, 0.5 μmol/L): 32.9% | Ratio of cells at the G2/M phase ([4]; HCT116, 1 μmol/L): 36.4% | Ratio of cells at the G2/M phase ([4]; HCT116, 2 μmol/L): 38.8% | IC50 [5]: > 100 µM | IC50 [6]: 0.16 ± 0.015 µM | IC50 [7]: > 100 µM | AUC(0-t) ([8]; ip): 86900 ng·h/mL | half-life ([8]; ip): > 24 h | AUC(0-t) ([8]; po): 485 ng·h/mL | half-life ([8]; po): 4.03 h | IC50 [9]: 27 ± 4.8 µM | half-life at 1 μmol/L [10, 22]: 0.583 h | microsomal CLint at 1 μmol/L [10, 22]: 39.1 µL/min/mg | Microsomal t1/2 relative to compound 25a ([10]; mice liver microsomes): ~3 fold | IC50 [11]: 18 ± 2 µM | IC50 [12]: > 100 µM | Tumor growth inhibition (TGI) ([13]; 20 mg/kg, i.p., 14 consecutive days): 63.6% | Tumor growth inhibition (TGI) ([13]; 100 mg/kg, p.o., 21 days): 65.42% | Tumor growth inhibition (TGI) ([13]; 150 mg/kg, p.o., 21 days (dose of the combination not given)): 75.2% | Body weight during the test ([13]; p.o., 100 or 150 mg/kg, 21 days): no significant difference | IC50 [14]: 10 ± 1.4 µM | IC50 [15]: 0.56 to 1.9 µM | IC50 [16]: 1.6 ± 0.15 µM | Percentage of apoptotic cells ([17]; HCT116, 0.5 μmol/L): 27.6% | Percentage of apoptotic cells ([17]; HCT116, 1 μmol/L): 37.1% | Percentage of apoptotic cells ([17]; HCT116, 5 μmol/L): 88.8% | IC50 [18]: 7.8 ± 0.65 µM | TOP2 inhibitory activity (relaxation assay) ([19]; 50 μmol/L): remarkable TOP2 inhibitory activities | TOP2 inhibitory activity (relaxation assay) ([19]; 100 μmol/L): remarkable TOP2 inhibitory activities | IC50 [20]: 5.5 ± 1.5 µM | IC50 [21]: 48 µM
